Results as given in ChEMBL document CHEMBL1143109, “Discovery of novel orally active ureido NPY Y5 receptor antagonists” (Bioorg Med Chem Lett, 2008).

Each compound was assayed against Neuropeptide Y receptor type 5 (Homo sapiens, UniProt Q15761) (assay: Displacement of [125]PYY from human chimeric NPY Y5 receptor expressed in CHOK1 cells). Conditions: cho-k1.
Type: cell-based
In short: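 Binding to human chimeric Y5 receptor expressed in CHO-K1 cells; Ki values are the average of two determinations.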

Chain of Neuropeptide Y receptor type 5 (Q15761 whole entry, looked up): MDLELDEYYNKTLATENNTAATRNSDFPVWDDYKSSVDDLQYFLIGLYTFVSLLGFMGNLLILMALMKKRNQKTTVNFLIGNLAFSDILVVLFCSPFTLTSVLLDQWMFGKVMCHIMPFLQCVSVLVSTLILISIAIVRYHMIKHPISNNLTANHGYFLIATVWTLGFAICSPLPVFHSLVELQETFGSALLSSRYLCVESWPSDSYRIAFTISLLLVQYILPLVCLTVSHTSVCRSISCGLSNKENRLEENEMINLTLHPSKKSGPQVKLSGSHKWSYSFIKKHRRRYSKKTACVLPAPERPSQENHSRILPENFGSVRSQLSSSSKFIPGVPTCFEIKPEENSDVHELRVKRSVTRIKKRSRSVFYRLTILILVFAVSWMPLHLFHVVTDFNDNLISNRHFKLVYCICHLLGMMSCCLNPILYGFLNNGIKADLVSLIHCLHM

SMILES | Ki [nM]
CN(C(=O)NC1CCN(c2cccc(Cl)c2)CC1)C1CCN(S(C)(=O)=O)CC1 | 13
CN(C(=O)NC1CCN(c2ccc(Cl)cc2)CC1)C1CCN(S(C)(=O)=O)CC1 | 130
CN(C(=O)N[C@H]1CC[C@H](c2ccccc2)CC1)C1CCN(S(C)(=O)=O)CC1 | 52
CN(C(=O)NC1CCN(c2cccc(C#N)c2)CC1)C1CCN(S(C)(=O)=O)CC1 | 27
CN(C(=O)NC1CCN(c2ccc(Br)cc2)CC1)C1CCN(S(C)(=O)=O)CC1 | 819
CN(C(=O)NC1CCN(c2ccccc2)CC1)C1CCN(S(C)(=O)=O)CC1 | 303
CN(C(=O)NC1CCN(c2ccc(F)c(F)c2)CC1)C1CCN(S(C)(=O)=O)CC1 | 312
CN(C(=O)NC1CCN(c2cccc(F)c2)CC1)C1CCN(S(C)(=O)=O)CC1 | 35
CCCC(=O)N1CCC(N(C)C(=O)NC2CCN(c3cc(F)cc(F)c3)CC2)CC1 | 5.9
CN(C(=O)NC1CCN(c2ccccc2F)CC1)C1CCN(S(C)(=O)=O)CC1 | 88
CC(=O)N1CCC(N(C)C(=O)NC2CCN(c3cc(F)cc(F)c3)CC2)CC1 | 7.4
CC(=O)N1CCC(N(C)C(=O)N[C@H]2CC[C@@H](c3ccccc3)CC2)CC1 | > 1000
CCC(=O)N1CCC(N(C)C(=O)NC2CCN(c3cc(F)cc(F)c3)CC2)CC1 | 6.3
CN(C(=O)NC1CCN(c2ccc(F)cc2)CC1)C1CCN(S(C)(=O)=O)CC1 | 799
CC(=O)N1CCC(N(C)C(=O)N[C@H]2CC[C@H](c3ccccc3)CC2)CC1 | 59
Cc1cccc(N2CCC(NC(=O)N(C)C3CCN(S(C)(=O)=O)CC3)CC2)c1 | 20
CN(C(=O)NC1CCN(c2ccc(F)c(Cl)c2)CC1)C1CCN(S(C)(=O)=O)CC1 | 160
CN(C(=O)NC1CCN(c2cccnc2)CC1)C1CCN(S(C)(=O)=O)CC1 | 405
CC(=O)c1cccc(N2CCC(NC(=O)N(C)C3CCN(S(C)(=O)=O)CC3)CC2)c1 | 164
COc1cccc(N2CCC(NC(=O)N(C)C3CCN(S(C)(=O)=O)CC3)CC2)c1 | 311
Cc1ccccc1N1CCC(NC(=O)N(C)C2CCN(S(C)(=O)=O)CC2)CC1 | 52
CN(C(=O)N[C@H]1CC[C@@H](c2ccccc2)CC1)C1CCN(S(C)(=O)=O)CC1 | 500
CN(C(=O)NC1CCN(c2cccc(Br)c2)CC1)C1CCN(S(C)(=O)=O)CC1 | 8.8
CN(C(=O)NC1CCN(c2ccc(Cl)c(Cl)c2)CC1)C1CCN(S(C)(=O)=O)CC1 | 48

These reach a lower Ki. Values come first.

Ki [nM] | SMILES
3.4 | CCCS(=O)(=O)N1CCC(N(C)C(=O)NC2CCN(c3cc(F)cc(F)c3)CC2)CC1
3.2 | CN(C(=O)NC1CCN(c2cc(F)cc(F)c2)CC1)C1CCN(S(C)(=O)=O)CC1
3.2 | CC(C)S(=O)(=O)N1CCC(N(C)C(=O)NC2CCN(c3cc(F)cc(F)c3)CC2)CC1
2.8 | CCS(=O)(=O)N1CCC(N(C)C(=O)NC2CCN(c3cc(F)cc(F)c3)CC2)CC1
2.6 | CC(C)C(=O)N1CCC(N(C)C(=O)NC2CCN(c3cc(F)cc(F)c3)CC2)CC1
2.4 | CCCC(=O)N1CCC(N(C)C(=O)N[C@H]2CC[C@H](c3cc(F)cc(F)c3)CC2)CC1 (stereo in doubt; 21h)
2 | CCCC(=O)N1CCC(N(C)C(=O)N[C@H]2CC[C@H](c3cc(F)cc(F)c3)CC2)CC1 (stereo in doubt; 21e)
1.5 | CCC(=O)N1CCC(N(C)C(=O)N[C@H]2CC[C@H](c3cc(F)cc(F)c3)CC2)CC1
1.2 | CN(C(=O)N[C@H]1CC[C@H](c2cc(F)cc(F)c2)CC1)C1CCN(S(C)(=O)=O)CC1
1.1 | CN(C(=O)NC1CCN(c2cc(Cl)cc(Cl)c2)CC1)C1CCN(S(C)(=O)=O)CC1
0.75 | CCS(=O)(=O)N1CCC(N(C)C(=O)N[C@H]2CC[C@H](c3cc(F)cc(F)c3)CC2)CC1
0.4 | CN(C(=O)Nc1ccc(-c2cc(F)cc(F)c2)cc1)C1CCN(S(C)(=O)=O)CC1

What follows are compounds tested on Rattus norvegicus (assay: Blockade of D-Trp[34]-NPY-induced food intake in po dosed rat). Conditions: not given.
Type: functional

SMILES | ED50 [mg/kg]
CN(C(=O)Nc1ccc(-c2cc(F)cc(F)c2)cc1)C1CCN(S(C)(=O)=O)CC1 | 0.4

Each compound was assayed against T1, Neuropeptide Y receptor type 5 (Rattus norvegicus) (UniProt Q63634) (assay: Antagonist activity at rat NPY Y5 receptor expressed in HEK293 cells assessed as inhibition of forskolin-stimulated cAMP production). Conditions: not given.
T1 sequence (whole entry): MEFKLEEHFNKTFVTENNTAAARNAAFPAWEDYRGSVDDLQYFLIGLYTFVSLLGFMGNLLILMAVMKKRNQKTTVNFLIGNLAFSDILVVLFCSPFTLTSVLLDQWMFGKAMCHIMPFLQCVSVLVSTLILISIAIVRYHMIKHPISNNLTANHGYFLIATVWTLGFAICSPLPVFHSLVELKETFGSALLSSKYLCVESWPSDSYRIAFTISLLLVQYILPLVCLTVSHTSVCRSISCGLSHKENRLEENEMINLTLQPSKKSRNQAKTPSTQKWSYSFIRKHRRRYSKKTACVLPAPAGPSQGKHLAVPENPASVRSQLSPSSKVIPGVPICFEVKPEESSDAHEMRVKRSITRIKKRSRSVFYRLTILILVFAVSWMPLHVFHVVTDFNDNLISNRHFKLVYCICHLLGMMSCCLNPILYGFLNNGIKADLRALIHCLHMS
Type: functional, cell-based
In short: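 HEK293 cells expressing rat NPY Y5 receptor. Functional antagonism measured as the ability to overcome NPY inhibition of forskolin-stimulated cAMP production; reported as Kb.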

Kb [nM] | SMILES
0.4 | CN(C(=O)Nc1ccc(-c2cc(F)cc(F)c2)cc1)C1CCN(S(C)(=O)=O)CC1
